Consider one molecule from paper PMC8473721 (Journal of Inflammation Research, 2021).

This test deals with MCF-7 human breast tumor xenograft. Briefly: In vivo anticancer activity in human breast tumor xenograft model. The note with it: 10 mg/kg BW. On the set-up: species or system female nude (nu/nu) mice. The essentials: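 Female nu/nu mice (6~7 weeks) were given about 1.5×10^7 MCF-7 cells subcutaneously in the dorsal back, in medium:Matrigel 1:1. Estradiol cyclopentyl propionate (100 µg/mouse) was given s.c. twice weekly. Once tumors reached ≥5 mm, mice were randomised, six per group, to 5 mg/kg BW test compound for 45 days, paclitaxel 10 mg/kg, or vehicle. Tumor size, BW and toxicity signs were recorded every 4 days.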
Background: In xenograft studies the graft and the host belong to different species.

On to `CC(=O)O[C@H]1C(=O)[C@@]2(C)[C@H]([C@H](OC(=O)c3ccccc3)[C@]3(O)C[C@H](OC(=O)[C@H](O)[C@@H](NC(=O)c4ccccc4)c4ccccc4)C(C)=C1C3(C)C)[C@]1(OC(C)=O)CO[C@@H]1C[C@@H]2O` [paclitaxel], for which the tumor growth result was “significantly (p<0.001) inhibited tumor growth”.
